# Source: article PMC7909006 (Clinical cancer research : an official journal of the …, 2020)
# Columns and labels:
# [1] = system: serum cytokines (IL-10, IL-12p70, IL-6, MCP-1, M-CSF); assay: Pharmacodynamics: serum cytokine analysis, fold change from Day 1; assay type: in vivo, human
# [2] = system: circulating monocytes and regulatory T cells and TAMs; conditions: cited from earlier work
# [3] = system: peripheral blood immune cells; assay: Pharmacodynamics: fold change in peripheral blood; assay type: in vivo, human
# Procedure, shortened: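 Complete blood counts, including absolute monocyte count, were taken as safety labs before treatment, mid-C1, before C2–C9, then every other cycle and at end of therapy. Patients took the oral agent once daily on a continuous 28-day cycle, dosed by BSA at 400, 600 or 800 mg/m2.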
# [4] = recurrent glioblastoma patients, plasma taken at time of surgery; cited from earlier work
structure (smiles),measurement,setting,value
FC(F)(F)c1ccc(CNc2ccc(Cc3c[nH]c4ncc(Cl)cc34)cn2)cn1 [Pexidartinib],"IL-12p70 serum, Med. Fold Change (95% CI) from Day 1","[1]; 14–15 Days from C1, N=12","0.92 (0.80, 1.25)"
same,"M-CSF serum, Med. Fold Change (95% CI) from Day 1","[1]; 14–15 Days from C1, N=12","3.70 (2.31, 5.24)"
same,"MCP-1 serum, Med. Fold Change (95% CI) from Day 1","[1]; 14–15 Days from C1, N=12","1.28 (1.01, 1.56)"
same,"IL-6 serum, Med. Fold Change (95% CI) from Day 1","[1]; 27–29 Days from C1, N=8","0.98 (0.64, 2.39)"
same,"IL-10 serum, Med. Fold Change (95% CI) from Day 1","[1]; 27–29 Days from C1, N=8","1.22 (0.81, 1.30)"
same,"IL-12p70 serum, Med. Fold Change (95% CI) from Day 1","[1]; 27–29 Days from C1, N=8","0.86 (0.66, 1.05)"
same,"M-CSF serum, Med. Fold Change (95% CI) from Day 1","[1]; 27–29 Days from C1, N=8","4.52 (2.40, 13.3)"
same,"MCP-1 serum, Med. Fold Change (95% CI) from Day 1","[1]; 27–29 Days from C1, N=8","1.27 (1.11, 1.54)"
same,"Target inhibition (CSF1 levels elevated, AMC levels decreased)","[1]; 400, 600, 800 mg/m^2 DLs",seen at all DLs
same,Effect on immune cells in a preclinical model,[2],decreases in circulating monocytes and regulatory T cells and TAMs
same,"Absolute Immature Granulocyte, Med. Fold Change (95% CI) from Day 1","[3]; 6–8 Days from C1, N=9","0.50 (0.10, 1.00)"
same,"Immature granulocytes, Med. Fold Change (95% CI) from Day 1","[3]; 6–8 Days from C1, N=9","0.50 (0.08, 0.67)"
same,"Absolute Eosinophil Count, Med. Fold Change (95% CI) from Day 1","[3]; 6–8 Days from C1, N=10","0.76 (0.50, 1.07)"
same,"Eosinophils %, Med. Fold Change (95% CI) from Day 1","[3]; 6–8 Days from C1, N=10","0.78 (0.55, 1.04)"
same,"Absolute Basophil Count, Med. Fold Change (95% CI) from Day 1","[3]; 6–8 Days from C1, N=12","0.92 (0.50, 1.00)"
same,"Basophils %, Med. Fold Change (95% CI) from Day 1","[3]; 6–8 Days from C1, N=12","0.95 (0.50, 1.13)"
same,"Absolute Lymphocyte Count, Med. Fold Change (95% CI) from Day 1","[3]; 6–8 Days from C1, N=13","0.97 (0.68, 1.20)"
same,"Absolute Monocyte Count, Med. Fold Change (95% CI) from Day 1","[3]; 6–8 Days from C1, N=13","0.58 (0.35, 0.81)"
same,"Absolute Neutrophil Count, Med. Fold Change (95% CI) from Day 1","[3]; 6–8 Days from C1, N=13","0.90 (0.77, 1.26)"
same,"Hemoglobin (Hgb), Med. Fold Change (95% CI) from Day 1","[3]; 6–8 Days from C1, N=13","1.03 (0.97, 1.08)"
same,"Lymphocytes %, Med. Fold Change (95% CI) from Day 1","[3]; 6–8 Days from C1, N=13","0.96 (0.81, 1.29)"
same,"Monocytes %, Med. Fold Change (95% CI) from Day 1","[3]; 6–8 Days from C1, N=13","0.60 (0.40, 0.87)"
same,"Neutrophils % + bands, Med. Fold Change (95% CI) from Day 1","[3]; 6–8 Days from C1, N=13","1.08 (0.96, 1.13)"
same,"Platelet Count, Med. Fold Change (95% CI) from Day 1","[3]; 6–8 Days from C1, N=13","1.10 (0.84, 1.17)"
same,"White blood cell (WBC), Med. Fold Change (95% CI) from Day 1","[3]; 6–8 Days from C1, N=13","0.89 (0.78, 1.07)"
same,"Absolute Immature Granulocyte, Med. Fold Change (95% CI) from Day 1","[3]; 14–16 Days from C1, N=9","0.50 (0.19, 1.00)"
same,"Immature granulocytes, Med. Fold Change (95% CI) from Day 1","[3]; 14–16 Days from C1, N=9","0.46 (0.30, 0.67)"
same,"Absolute Basophil Count, Med. Fold Change (95% CI) from Day 1","[3]; 14–16 Days from C1, N=11","0.67 (0.50, 1.00)"
same,"Absolute Eosinophil Count, Med. Fold Change (95% CI) from Day 1","[3]; 14–16 Days from C1, N=11","1.00 (0.81, 1.27)"
same,"Basophils %, Med. Fold Change (95% CI) from Day 1","[3]; 14–16 Days from C1, N=11","0.83 (0.50, 1.13)"
same,"Eosinophils %, Med. Fold Change (95% CI) from Day 1","[3]; 14–16 Days from C1, N=11","0.97 (0.92, 1.53)"
same,"Absolute Lymphocyte Count, Med. Fold Change (95% CI) from Day 1","[3]; 14–16 Days from C1, N=13","0.88 (0.73, 1.03)"
same,"Absolute Monocyte Count, Med. Fold Change (95% CI) from Day 1","[3]; 14–16 Days from C1, N=13","0.56 (0.40, 0.89)"
same,"Absolute Neutrophil Count, Med. Fold Change (95% CI) from Day 1","[3]; 14–16 Days from C1, N=13","0.96 (0.64, 1.15)"
same,"Hemoglobin (Hgb), Med. Fold Change (95% CI) from Day 1","[3]; 14–16 Days from C1, N=13","0.97 (0.91, 1.00)"
same,"Lymphocytes %, Med. Fold Change (95% CI) from Day 1","[3]; 14–16 Days from C1, N=13","0.92 (0.87, 1.25)"
same,"Monocytes %, Med. Fold Change (95% CI) from Day 1","[3]; 14–16 Days from C1, N=13","0.67 (0.52, 0.89)"
same,"Neutrophils % + bands, Med. Fold Change (95% CI) from Day 1","[3]; 14–16 Days from C1, N=13","1.08 (0.96, 1.13)"
same,"Platelet Count, Med. Fold Change (95% CI) from Day 1","[3]; 14–16 Days from C1, N=13","0.97 (0.83, 1.13)"
same,"White blood cell (WBC), Med. Fold Change (95% CI) from Day 1","[3]; 14–16 Days from C1, N=13","0.85 (0.65, 1.06)"
same,"Absolute Immature Granulocyte, Med. Fold Change (95% CI) from Day 1","[3]; 27–29 Days from C1, N=6","0.20 (0.00, 2.50)"
same,"Immature granulocytes, Med. Fold Change (95% CI) from Day 1","[3]; 27–29 Days from C1, N=6","0.24 (0.00, 2.00)"
same,"Absolute Eosinophil Count, Med. Fold Change (95% CI) from Day 1","[3]; 27–29 Days from C1, N=8","0.63 (0.31, 5.37)"
same,"Eosinophils %, Med. Fold Change (95% CI) from Day 1","[3]; 27–29 Days from C1, N=8","0.76 (0.48, 4.19)"
same,"Absolute Basophil Count, Med. Fold Change (95% CI) from Day 1","[3]; 27–29 Days from C1, N=9","0.33 (0.00, 0.67)"
same,"Basophils %, Med. Fold Change (95% CI) from Day 1","[3]; 27–29 Days from C1, N=9","0.22 (0.00, 0.83)"
same,"Absolute Lymphocyte Count, Med. Fold Change (95% CI) from Day 1","[3]; 27–29 Days from C1, N=10","0.86 (0.60, 1.21)"
same,"Absolute Monocyte Count, Med. Fold Change (95% CI) from Day 1","[3]; 27–29 Days from C1, N=10","0.64 (0.26, 0.88)"
same,"Absolute Neutrophil Count, Med. Fold Change (95% CI) from Day 1","[3]; 27–29 Days from C1, N=10","0.70 (0.46, 1.66)"
same,"Hemoglobin (Hgb), Med. Fold Change (95% CI) from Day 1","[3]; 27–29 Days from C1, N=10","1.03 (0.95, 1.13)"
same,"Lymphocytes %, Med. Fold Change (95% CI) from Day 1","[3]; 27–29 Days from C1, N=10","1.28 (0.47, 1.95)"
same,"Monocytes %, Med. Fold Change (95% CI) from Day 1","[3]; 27–29 Days from C1, N=10","0.84 (0.26, 1.06)"
same,"Neutrophils % + bands, Med. Fold Change (95% CI) from Day 1","[3]; 27–29 Days from C1, N=10","0.97 (0.78, 1.30)"
same,"Platelet Count, Med. Fold Change (95% CI) from Day 1","[3]; 27–29 Days from C1, N=10","0.94 (0.79, 1.18)"
same,"White blood cell (WBC), Med. Fold Change (95% CI) from Day 1","[3]; 27–29 Days from C1, N=10","0.81 (0.58, 1.28)"
same,Median ratio of tumor/plasma concentrations,[4],70%
